Arr AP2 block: human beta-arrestin and AP2 interaction inhibition; FITC-arrestin peptide / GST-AP2 beads, flow cytometry; AP2 beta2 appendage carries R879A mutation; AID 504490; hit rate 0.31% among 340,000; inhibition, % at 10 µM;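 active = inhibition above a set limit, near 3 SD of compounds lacking own fluorescence, cut at about 54% in these data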;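 note: plate controls were DMSO wells for no effect and 5 µM unlabelled arrestin peptide for full effect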
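test system = AP2 appendage R879A on GSH beads | buffer or medium = PBS plus Tween 20 (0.05%) and BSA (0.1%) | incubation = 12 min plus 1 h, RT | detection = bead flow cytometry, FITC channel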
p-CIP stab down: p/CIP protein destabilization. Q05BA5. decrease of EGFP signal, % at 10 µM. hit rate 0.01% among 290,000. F442A p/CIP-EGFP cells, EGFP fluorescence, 16 h;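 active = EGFP signal decrease of at least 30% at 10 µM or well 3 SD below plate mean, unless failing retest; inactive = the rest, including hits failing retest or dose response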
Target sequence (Q05BA5 1-1403): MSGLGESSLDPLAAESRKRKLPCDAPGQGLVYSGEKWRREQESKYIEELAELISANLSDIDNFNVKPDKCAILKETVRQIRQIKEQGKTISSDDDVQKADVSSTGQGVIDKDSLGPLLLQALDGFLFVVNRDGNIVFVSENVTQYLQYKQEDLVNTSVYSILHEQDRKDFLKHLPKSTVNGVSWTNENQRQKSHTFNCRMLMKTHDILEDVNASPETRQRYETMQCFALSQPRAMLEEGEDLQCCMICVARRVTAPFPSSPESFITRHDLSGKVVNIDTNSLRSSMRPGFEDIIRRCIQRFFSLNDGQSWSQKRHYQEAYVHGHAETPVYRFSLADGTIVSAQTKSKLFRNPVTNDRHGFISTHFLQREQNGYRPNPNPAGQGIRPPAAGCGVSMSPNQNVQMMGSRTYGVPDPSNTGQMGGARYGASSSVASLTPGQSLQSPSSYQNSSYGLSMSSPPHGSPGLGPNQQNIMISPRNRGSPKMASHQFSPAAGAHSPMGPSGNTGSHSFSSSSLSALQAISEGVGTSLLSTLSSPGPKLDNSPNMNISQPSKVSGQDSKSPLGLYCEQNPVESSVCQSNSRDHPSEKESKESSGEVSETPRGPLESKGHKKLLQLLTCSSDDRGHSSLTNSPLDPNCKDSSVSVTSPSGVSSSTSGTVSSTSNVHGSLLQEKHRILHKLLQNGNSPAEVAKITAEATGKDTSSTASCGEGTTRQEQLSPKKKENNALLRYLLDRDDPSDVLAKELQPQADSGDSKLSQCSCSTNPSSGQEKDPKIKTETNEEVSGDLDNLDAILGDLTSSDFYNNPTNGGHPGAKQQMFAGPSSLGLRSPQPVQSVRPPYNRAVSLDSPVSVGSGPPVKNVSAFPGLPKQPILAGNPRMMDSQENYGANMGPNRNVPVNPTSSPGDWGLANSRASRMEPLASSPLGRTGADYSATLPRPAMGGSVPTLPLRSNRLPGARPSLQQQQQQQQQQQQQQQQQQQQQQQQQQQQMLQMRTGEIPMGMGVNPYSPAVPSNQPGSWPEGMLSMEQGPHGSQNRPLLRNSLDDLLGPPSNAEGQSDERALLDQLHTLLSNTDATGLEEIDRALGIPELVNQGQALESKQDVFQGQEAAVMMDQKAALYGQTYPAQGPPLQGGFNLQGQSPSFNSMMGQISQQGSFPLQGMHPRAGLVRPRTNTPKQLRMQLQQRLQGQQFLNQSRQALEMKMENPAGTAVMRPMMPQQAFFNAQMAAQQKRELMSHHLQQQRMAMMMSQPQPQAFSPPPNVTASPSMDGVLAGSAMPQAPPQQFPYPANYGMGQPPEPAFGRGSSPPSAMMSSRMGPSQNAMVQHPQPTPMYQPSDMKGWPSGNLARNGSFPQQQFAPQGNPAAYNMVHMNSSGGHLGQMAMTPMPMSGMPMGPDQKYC
GASC-1 inh: inhibitors of human GASC-1 (JMJD2C) demethylase | GST-JMJD2C(1-420) H3K9me3 demethylation, DELFIA europium | Q9H3R0 | AID 2099 | inhibition, % at 2.35 µM | hit rate 0.069% among 330,000;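 active = more than half of a compound's replicate wells show inhibition beyond 50%, single wells judged on their own value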;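 note: signal counts dimethyl H3K9 product captured on neutravidin plate; 0% = median of DMSO wells and 100% = 0.3 times that DMSO median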
VLA-4 inh: inhibition in a human VLA-4 binding assay; P13612; VLA-4 expressing cells, ligand binding flow cytometry; inhibition, % (about 7 µM as worked out from the volumes in the protocol); hit rate 0.2% among 330,000; AID 2557; in the data active = inhibition above about 50%
VLA-4 mod pick: confirmation of allosteric modulators of human VLA-4 integrin | shares compounds with VLA-4 inh | U937 cells, HUTS-21 LIBS mAb binding, flow cytometry; LDV ligand present at threefold Kd | inhibition, % at 6.7 µM | hit rate 2% among 1,300; in the data active = inhibition above about 40%;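 note: 0% = ligand without compound and 100% = no ligand background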
* hit, by the source's call; · = no result given. Most compounds without a hit are left out; they make up all but 0.57% or so of the library.

SMILES	Arr AP2 block	p-CIP stab down	GASC-1 inh	VLA-4 inh	VLA-4 mod pick
Cc1ccc(NC(=S)N(Cc2cccc(Br)c2)CC2CCC(C(=O)O)CC2)cc1Cl (stereo not drawn)	9.5	-11.5	11.7	8.8	·
O=C1NN(c2ccccc2)C(=O)/C1=C/c1cccs1	·	-9.8	20.2	40.8	-5.3
O=C(Nc1ccc(Cl)cn1)Nc1ccccc1F	-1.1	-1.7	-6.9	-0.8	·
CCN1C(=O)Cc2cc(S(=O)(=O)NCCc3ccccc3)ccc21	3.7	-5.1	5.4	2.7	4.7
CCN(C[C@H]1N[C@@](Cc2ccccc2)(C(=O)OC)[C@H]2C(=O)N(Cc3ccccc3)C(=O)[C@@H]12)C(=O)COc1ccccc1	0.1	·	2.2	55.6*	2.9
COC1=CC(=O)C[C@@H](C)[C@]12Oc1c(Cl)c(OC)cc(OC)c1C2=O	15.8	-0.8	-6.9	54.2*	6.7
CCCc1cc(=O)[nH]c(-n2[nH]c3c(c2=O)CCCC3)n1	25.1	-22.2	-7.6	-5.8	3.1
COc1ccccc1NC(=O)CN(c1ccc(C)cc1)S(=O)(=O)c1c(C)n[nH]c1C	-5.2	-7.2	4.1	-7.5	-0.8
COc1ccc(OC)c(C(C(=O)NC2CCCCC2)N(C(=O)c2snc(C(N)=O)c2N)c2ccccc2OC)c1 (stereo not drawn)	-3.2	-8.3	-10.4	4.6	·
Cc1ccc(-c2cc(C(=O)Nc3c(C)n(C)n(-c4ccccc4)c3=O)c3ccccc3n2)cc1	35.8	·	-3.5	-15.2	·
CCOc1cc(C(=O)N/N=C/C(Br)=C/c2ccccc2)cc(OCC)c1OCC	-14.4	-15.8	10.8	51.2*	18.4
CNS(=O)(=O)c1cccc(C(=O)NCC2(N3CCCCC3)CCCCC2)c1	-25.6	5.4	-4.5	1.0	·
Cc1cccc(-n2c(SCC(N)=O)nc3c(c2=O)C2(CCCC2)Cc2ccccc2-3)c1	19.6	6.5	-1.7	2.0	·
FC(F)(F)c1cccc(N2CCN(C(=S)NC3CCCCC3)CC2)c1	·	1.6	0.6	16.7	·
Cc1[nH]c2ccc(OCc3ccccc3)cc2c1CCN1C(=O)OC(C)(C)C1(C)O (stereo not drawn)	37.4	4.5	-3.4	-7.6	·
O=C(CN1C(=O)NC2(CCCCC2)C1=O)Nc1ccc(Cl)c(S(=O)(=O)N2CCOCC2)c1	37.7	·	·	-11.0	·
CCC(C)NC(=O)c1ccccc1NC(=O)COc1ccc(OC)cc1 (stereo not drawn)	8.0	-10.2	-21.0	·	6.4
O=C1NCC(=O)N2CCC[C@@H]12	1.4	·	-2.8	53.5*	9.0
OCCC1CN(Cc2cnc(-c3ccccc3)s2)CCN1C1CCCC1 (stereo not drawn)	1.2	-5.3	-8.9	43.5	3.7
C[C@@H]1CN([C@@H](C)CO)C(=O)c2cc(NS(=O)(=O)c3ccc(Cl)cc3)ccc2O[C@H]1CN(C)Cc1ccncc1	-10.3	·	1.4	-2.8	·
CCN(CC(=O)Nc1ccc(OC)cc1)C(=O)CCS(=O)(=O)c1ccc(C)cc1	0.8	7.6	5.7	7.6	·
NS(=O)(=O)c1cccc(NC(=O)Nc2ccccc2)c1	13.6	6.4	-0.8	-6.6	10.9
O=C(c1ccc2nc(N3CCOCC3)sc2c1)N1CCN(C(=O)c2ccco2)CC1	3.3	-6.8	-1.3	-4.7	-5.8
O=c1c2cnn(-c3ccccc3)c2ncn1Cc1ccccc1	4.6	-39.7	24.5	-0.1	·
CC(=O)c1c(C)[nH]c(C(=O)CSc2nnc(C3CCCCC3)n2N)c1C	4.1	-14.2	8.4	51.9*	4.4
SMILES	Arr AP2 block	p-CIP stab down	GASC-1 inh	VLA-4 inh	VLA-4 mod pick
C[C@H](NC(=O)[C@H]1N2C(=O)c3ccccc3C2SC1(C)C)C(=O)N1CCCCC1 (stereo partly drawn)	-16.4	-0.7	-12.4	5.7	·
O=C(c1ccccc1)c1ccc2nc(N3CCN(C(=O)c4ccco4)CC3)c3nncn3c2c1	6.9	-16.9	-12.9	55.4*	-5.0
O=c1c2[nH]c3cccc(Cl)c3c2ncn1Cc1ccco1	-5.6	-13.3	-19.1	-1.1	13.7
O=S(=O)(Nc1ccc(O)cc1)c1cccc2cccnc12	-3.1	-9.3	12.2	27.4	·
COc1ccc(OC)c(NC(=O)c2ccc(S(=O)(=O)N3CCOCC3)cc2)c1	16.5	-11.2	2.4	6.4	·
Cc1cccc(NC(=O)CSCC(=O)N(C)CCOc2ccc(Cl)cc2)c1	14.5	·	-4.9	51.9*	-1.6
C/C(=N\NC(=O)Cc1c(C)[nH][nH]c1=O)c1ccc2ccccc2c1	·	5.6	-1.7	61.0*	-15.9
COc1ccc(S(=O)(=O)N2CCOCC2)cc1C(=O)Nc1ccc(N2CCCCCC2)cc1	36.3	·	·	·	·
CCCNC(=O)Cn1c(=O)oc2cc(S(=O)(=O)N3CCCC3)ccc21	-5.2	-10.7	2.8	57.4*	-2.8
c1ccc(-c2sc3ccccc3c2-c2ccc(OCCN3CCCC3)cc2)cc1	-4.4	·	-21.1	45.8	23.9
CCn1c(-c2ccc(-c3ccccc3)cc2)c[nH]c1=S	-5.7	-4.5	3.1	92.6*	9.0
O=c1c(Cc2c(F)cccc2Cl)c(O)ccn1Cc1ccc(F)cc1	12.2	-10.8	16.2	11.2	·
C=CCN(CC=C)Cc1c(O)ccc2c1oc(=O)c1ccccc12	2.5	·	78.6*	22.5	·
CCOc1ccc(-c2nnc3ccc(SCC(=O)Nc4cc(C)on4)nn23)cc1	18.0	-12.4	22.6	10.0	·
COc1ccccc1C(=O)NC(=O)CSc1nc2nc(C)cc(C)n2n1	0.0	·	-0.4	23.0	·
CCOC(=O)c1c(N2C(=O)C=CC2=O)sc(C)c1C	14.5	-5.0	-4.5	50.3*	32.0
S=C(Nc1cccnc1)Nc1cccc2cnccc12	43.7	52.4*	-0.3	-4.9	·
Cc1cc(NC(=O)CSc2ccc3nnc(-c4ccc(Cl)cc4)n3n2)no1	10.3	-5.9	3.8	-0.7	4.4
COc1ccc(-c2sc3ccc(OC)cc3c2-c2ccc(OCCN3CCOCC3)cc2)cc1	27.2	·	·	·	0.7
COc1ccc2sc(-c3ccccc3OC)c(-c3ccc(OCCN(C)C)cc3)c2c1	3.4	·	·	·	-3.9
COC(=O)c1nn(-c2ccccc2)c(Cl)c1/C=N/OC(=O)c1ccc(Cl)c(Cl)c1	-5.4	3.7	4.7	-0.1	·
CCOC(=O)c1c(C)[nH]c(C(=O)CN2C(=O)NC(C)(C)C2=O)c1C	0.4	·	·	·	·
COc1ccc(Cn2c(=O)[nH]c3cc(C(=O)NCCCOC(C)C)ccc3c2=O)cc1	-7.9	2.7	-2.4	21.2	·
Cc1ccc(S(=O)(=O)N2[C@@H](c3ccc(F)cc3)C(C(=O)O)=C[C@H]2CC2CCCC2)cc1	21.8	·	2.2	-24.5	-0.1
CCN(C[C@H]1N[C@@](Cc2ccccc2)(C(=O)OC)[C@H]2C(=O)N(Cc3ccccc3)C(=O)[C@@H]12)C(=O)C1CCCCC1	33.3	·	·	8.8	-4.2
O=c1cc(-c2ccccc2)[nH]n1-c1nc2ccccc2[nH]1	1.1	0.5	-28.4	-3.5	·
Cc1ccc(NCc2nnc(SCC(N)=O)o2)c(C)c1	9.2	-3.1	10.7	3.9	·
